Results: ChEMBL document CHEMBL1240327, “Small molecules enhance autophagy and reduce toxicity in Huntington's disease models” (Nat Chem Biol, 2007)
Active and inactive are the calls of the source. No cut-off for these calls is given here.

Assays:
[1] = tested on: Saccharomyces cerevisiae; assay: Inhibition of 50 nM rapamycin-mediated cytostatic effect in yeast BY4742 after 48 to 96 hrs; assay type: functional, organism-based
[2] = tested on: Saccharomyces cerevisiae; assay: Inhibition of rapamycin-mediated cytostatic effect in yeast RM11-1a after 48 to 96 hrs; assay type: functional
[3] = tested on: Saccharomyces bayanus; assay: Inhibition of rapamycin-mediated cytostatic effect in Saccharomyces bayanus after 48 to 96 hrs; assay type: functional
[4] = tested on: Saccharomyces mikatae; assay: Inhibition of rapamycin-mediated cytostatic effect in Saccharomyces mikatae after 48 to 96 hrs; assay type: functional
[5] = tested on: Saccharomyces paradoxus; assay: Inhibition of rapamycin-mediated cytostatic effect in Saccharomyces paradoxus after 48 to 96 hrs; assay type: functional
[6] = tested on: PC-12; assay: Enhancement of autophagy in rat PC12 cells assessed as decrease in alpha-synuclein A53T mutant level at 43 uM by immunoblotting; assay type: functional, cell-based
Method in brief: (§1)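 Stable PC12 line with doxycycline-inducible HA-tagged A53T α-synuclein; induced with 1 μg/ml doxycycline for 48 h, then doxycycline removed. Compounds added during the 24 h switch-off period, from 5 mg ml⁻¹ DMSO stock diluted 1:20000, 1:4000 or 1:400. HA immunoblot, densitometry relative to actin; control set to 100 %; three independent experiments, factorial ANOVA.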

[7] = Cytotoxicity against african green monkey COS7 cells at 47 uM after 24 hrs by FACS analysis; assay type: cell-based; conditions: chlorocebus aethiops, cos-7, 24 h
[8] = biological target: Huntingtin (Homo sapiens) (UniProt P42858); assay: Inhibition of EGFP-tagged huntingtin aggregation expressed in african green monkey COS7 cells at 47 uM after 48 hrs by […]; assay type: cell-based; conditions: COS-7
[9] = biological target: Huntingtin (Homo sapiens) (UniProt P42858); assay: Inhibition of EGFP-tagged huntingtin expressed in african green monkey COS7 cells assessed as protection against protein-induced cell death at 47 uM after 48 hrs by Western blot analysis; assay type: cell-based; conditions: COS-7
[10] = biological target: Huntingtin (Mus musculus) (UniProt P42859); assay: Inhibition of EGFP-tagged huntingtin aggregation in MEF harboring Atg5 gene at 47 uM after 48 hrs by Western blot analysis
[11] = biological target: Huntingtin (Mus musculus) (UniProt P42859); assay: Inhibition of EGFP-tagged huntingtin aggregation in Atg5-deficient MEF at 47 uM after 48 hrs by Western blot analysis
[12] = tested on: HeLa; assay: Induction of autophagy in human HeLa cells harboring MAP1LC3 gene at 47 uM after 24 hrs by DAPI staining-based fluorescence microscopy; assay type: functional, cell-based
Method in brief: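 Stable EGFP-LC3 HeLa cells treated 24 h. EGFP-positive autophagic vesicles were imaged by confocal microscopy with DAPI nuclear counterstain.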

[13] = tested on: HeLa; assay: Increase in MAP1LC3 level in bafilomycin A1-treated human HeLa cells at 47 uM treated fro 24 hrs before bafilomycin A1 challenge by immunoblotting analysis; assay type: functional, cell-based
Method in brief: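 HeLa cells stably expressing EGFP-LC3 were pretreated with compound for 24 h, then given 200 nM bafilomycin A1 for 4 h. EGFP-LC3-II was measured by anti-EGFP immunoblot with densitometry relative to actin, from three independent experiments.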

[14] = tested on: Drosophila melanogaster; assay: Neuroprotective activity in Drosophila melanogaster Huntington's disease model harboring huntington protein mutant assessed as protection against neurodegeneration at 100 uM; assay type: functional, organism-based
[15] = tested on: Drosophila melanogaster; assay: Toxicity against Drosophila melanogaster Huntington's disease model at 100 uM; assay type: organism-based; conditions: in vivo
[16] = biological target: Serine/threonine-protein kinase mTOR (Homo sapiens) (UniProt P42345); assay: Inhibition of mTOR phosphorylation expressed in african green monkey COS7 cells at 47 uM by Western blot analysis; assay type: cell-based; conditions: COS-7
[17] = tested on: COS-7; assay: Effect on ATg6 level in african green monkey COS7 cells at 47 uM after 24 hrs by immunoblotting; assay type: functional, cell-based; conditions: Chlorocebus aethiops
[18] = tested on: COS-7; assay: Effect on ATg5 level in african green monkey COS7 cells at 47 uM after 24 hrs by immunoblotting; assay type: functional, cell-based; conditions: Chlorocebus aethiops
[19] = tested on: COS-7; assay: Effect on ATg7 level in african green monkey COS7 cells at 47 uM after 24 hrs by immunoblotting; assay type: functional, cell-based; conditions: Chlorocebus aethiops
[20] = tested on: COS-7; assay: Effect on ATg12 level in african green monkey COS7 cells at 47 uM after 24 hrs by immunoblotting; assay type: functional, cell-based; conditions: Chlorocebus aethiops
[21] = tested on: COS-7; assay: Increase in conjugated Atg12-Atg5 level in african green monkey COS7 cells at 47 uM after 24 hrs by immunoblotting; assay type: functional, cell-based; conditions: Chlorocebus aethiops
[22] = tested on: HeLa; assay: Inhibition of proteasome activity in human HeLa cells assessed as induction of ubiquitinG76V-EGFP reporter level at 47 uM after 24 hrs by immunoblotting
[23] = tested on: PC-12; assay: Enhancement of rapamycin-induced clearance of alpha-synuclein A53T mutant protein in rat PC12 cells at 140 uM after 8 hrs by immunoblotting; assay type: functional, cell-based
Method in brief: (§2)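 Inducible PC12 A53T α-synuclein line (1 μg/ml doxycycline, 48 h, then switched off). Compound given alone or with 0.2 μM rapamycin over an 8 h switch-off period. Read-out is anti-HA immunoblot with densitometry relative to actin, n=3, control as 100 %.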

[24] = tested on: PC-12; assay: Enhancement of rapamycin-induced clearance of alpha-synuclein A53T mutant protein in rat PC12 cells at 43 uM after 8 hrs by immunoblotting; assay type: functional, cell-based; method in brief: as §2
[25] = biological target: Huntingtin (Homo sapiens) (UniProt P42858); assay: Inhibition of EGFP-tagged huntingtin aggregation expressed in african green monkey COS7 cells at 140 uM after 24 hrs by […] in presence of 0.2 uM rapamycin; assay type: cell-based; conditions: COS-7
[26] = tested on: Saccharomyces cerevisiae; assay: Enhancement of 20 nM rapamycin-mediated cytostatic effect in yeast BY4742 after 48 to 96 hrs; assay type: functional, organism-based
[27] = tested on: Saccharomyces cerevisiae; assay: Enhancement of rapamycin-mediated cytostatic effect in yeast RM11-1a after 48 to 96 hrs; assay type: functional
[28] = tested on: Saccharomyces bayanus; assay: Enhancement of rapamycin-mediated cytostatic effect in Saccharomyces bayanus after 48 to 96 hrs; assay type: functional
[29] = tested on: Saccharomyces mikatae; assay: Enhancement of rapamycin-mediated cytostatic effect in Saccharomyces mikatae after 48 to 96 hrs; assay type: functional
[30] = tested on: Saccharomyces paradoxus; assay: Enhancement of rapamycin-mediated cytostatic effect in Saccharomyces paradoxus after 48 to 96 hrs; assay type: functional
[31] = tested on: Saccharomyces cerevisiae; assay: Enhancement of anisomycin-mediated cytostatic effect in yeast BY4742 after 48 to 96 hrs; assay type: functional, organism-based
[32] = tested on: Saccharomyces cerevisiae; assay: Enhancement of CHX-mediated cytostatic effect in yeast BY4742 after 48 to 96 hrs; assay type: functional, organism-based
[33] = tested on: Saccharomyces cerevisiae; assay: Enhancement of nocodazole-mediated cytostatic effect in yeast BY4742 after 48 to 96 hrs; assay type: functional, organism-based
[34] = tested on: Saccharomyces cerevisiae; assay: Enhancement of tunicamycin-mediated cytostatic effect in yeast BY4742 after 48 to 96 hrs; assay type: functional, organism-based
[35] = tested on: PC-12; assay: Enhancement of autophagy in rat PC12 cells assessed as decrease in alpha-synuclein A53T mutant level at 5 mg/ml by densitometry; assay type: functional, cell-based; method in brief: as §1
[36] = tested on: Saccharomyces cerevisiae; assay: Enhancement of menadione-mediated cytostatic effect in yeast BY4742 after 48 to 96 hrs; assay type: functional, organism-based
[37] = tested on: PC-12; assay: Enhancement of autophagy in rat PC12 cells assessed as decrease in alpha-synuclein A53T mutant level at 47 uM by immunoblotting; assay type: functional, cell-based; method in brief: as §1
[38] = tested on: PC-12; assay: Enhancement of rapamycin-induced clearance of alpha-synuclein A53T mutant protein in rat PC12 cells at 47 uM after 8 hrs by immunoblotting; assay type: functional, cell-based; method in brief: as §2
[39] = biological target: Huntingtin (Homo sapiens) (UniProt P42858); assay: Inhibition of EGFP-tagged huntingtin aggregation expressed in african green monkey COS7 cells at 47 uM after 24 hrs by […] in presence of 0.2 uM rapamycin; assay type: cell-based; conditions: COS-7

Sequence of Huntingtin (Homo sapiens) (P42858 whole entry): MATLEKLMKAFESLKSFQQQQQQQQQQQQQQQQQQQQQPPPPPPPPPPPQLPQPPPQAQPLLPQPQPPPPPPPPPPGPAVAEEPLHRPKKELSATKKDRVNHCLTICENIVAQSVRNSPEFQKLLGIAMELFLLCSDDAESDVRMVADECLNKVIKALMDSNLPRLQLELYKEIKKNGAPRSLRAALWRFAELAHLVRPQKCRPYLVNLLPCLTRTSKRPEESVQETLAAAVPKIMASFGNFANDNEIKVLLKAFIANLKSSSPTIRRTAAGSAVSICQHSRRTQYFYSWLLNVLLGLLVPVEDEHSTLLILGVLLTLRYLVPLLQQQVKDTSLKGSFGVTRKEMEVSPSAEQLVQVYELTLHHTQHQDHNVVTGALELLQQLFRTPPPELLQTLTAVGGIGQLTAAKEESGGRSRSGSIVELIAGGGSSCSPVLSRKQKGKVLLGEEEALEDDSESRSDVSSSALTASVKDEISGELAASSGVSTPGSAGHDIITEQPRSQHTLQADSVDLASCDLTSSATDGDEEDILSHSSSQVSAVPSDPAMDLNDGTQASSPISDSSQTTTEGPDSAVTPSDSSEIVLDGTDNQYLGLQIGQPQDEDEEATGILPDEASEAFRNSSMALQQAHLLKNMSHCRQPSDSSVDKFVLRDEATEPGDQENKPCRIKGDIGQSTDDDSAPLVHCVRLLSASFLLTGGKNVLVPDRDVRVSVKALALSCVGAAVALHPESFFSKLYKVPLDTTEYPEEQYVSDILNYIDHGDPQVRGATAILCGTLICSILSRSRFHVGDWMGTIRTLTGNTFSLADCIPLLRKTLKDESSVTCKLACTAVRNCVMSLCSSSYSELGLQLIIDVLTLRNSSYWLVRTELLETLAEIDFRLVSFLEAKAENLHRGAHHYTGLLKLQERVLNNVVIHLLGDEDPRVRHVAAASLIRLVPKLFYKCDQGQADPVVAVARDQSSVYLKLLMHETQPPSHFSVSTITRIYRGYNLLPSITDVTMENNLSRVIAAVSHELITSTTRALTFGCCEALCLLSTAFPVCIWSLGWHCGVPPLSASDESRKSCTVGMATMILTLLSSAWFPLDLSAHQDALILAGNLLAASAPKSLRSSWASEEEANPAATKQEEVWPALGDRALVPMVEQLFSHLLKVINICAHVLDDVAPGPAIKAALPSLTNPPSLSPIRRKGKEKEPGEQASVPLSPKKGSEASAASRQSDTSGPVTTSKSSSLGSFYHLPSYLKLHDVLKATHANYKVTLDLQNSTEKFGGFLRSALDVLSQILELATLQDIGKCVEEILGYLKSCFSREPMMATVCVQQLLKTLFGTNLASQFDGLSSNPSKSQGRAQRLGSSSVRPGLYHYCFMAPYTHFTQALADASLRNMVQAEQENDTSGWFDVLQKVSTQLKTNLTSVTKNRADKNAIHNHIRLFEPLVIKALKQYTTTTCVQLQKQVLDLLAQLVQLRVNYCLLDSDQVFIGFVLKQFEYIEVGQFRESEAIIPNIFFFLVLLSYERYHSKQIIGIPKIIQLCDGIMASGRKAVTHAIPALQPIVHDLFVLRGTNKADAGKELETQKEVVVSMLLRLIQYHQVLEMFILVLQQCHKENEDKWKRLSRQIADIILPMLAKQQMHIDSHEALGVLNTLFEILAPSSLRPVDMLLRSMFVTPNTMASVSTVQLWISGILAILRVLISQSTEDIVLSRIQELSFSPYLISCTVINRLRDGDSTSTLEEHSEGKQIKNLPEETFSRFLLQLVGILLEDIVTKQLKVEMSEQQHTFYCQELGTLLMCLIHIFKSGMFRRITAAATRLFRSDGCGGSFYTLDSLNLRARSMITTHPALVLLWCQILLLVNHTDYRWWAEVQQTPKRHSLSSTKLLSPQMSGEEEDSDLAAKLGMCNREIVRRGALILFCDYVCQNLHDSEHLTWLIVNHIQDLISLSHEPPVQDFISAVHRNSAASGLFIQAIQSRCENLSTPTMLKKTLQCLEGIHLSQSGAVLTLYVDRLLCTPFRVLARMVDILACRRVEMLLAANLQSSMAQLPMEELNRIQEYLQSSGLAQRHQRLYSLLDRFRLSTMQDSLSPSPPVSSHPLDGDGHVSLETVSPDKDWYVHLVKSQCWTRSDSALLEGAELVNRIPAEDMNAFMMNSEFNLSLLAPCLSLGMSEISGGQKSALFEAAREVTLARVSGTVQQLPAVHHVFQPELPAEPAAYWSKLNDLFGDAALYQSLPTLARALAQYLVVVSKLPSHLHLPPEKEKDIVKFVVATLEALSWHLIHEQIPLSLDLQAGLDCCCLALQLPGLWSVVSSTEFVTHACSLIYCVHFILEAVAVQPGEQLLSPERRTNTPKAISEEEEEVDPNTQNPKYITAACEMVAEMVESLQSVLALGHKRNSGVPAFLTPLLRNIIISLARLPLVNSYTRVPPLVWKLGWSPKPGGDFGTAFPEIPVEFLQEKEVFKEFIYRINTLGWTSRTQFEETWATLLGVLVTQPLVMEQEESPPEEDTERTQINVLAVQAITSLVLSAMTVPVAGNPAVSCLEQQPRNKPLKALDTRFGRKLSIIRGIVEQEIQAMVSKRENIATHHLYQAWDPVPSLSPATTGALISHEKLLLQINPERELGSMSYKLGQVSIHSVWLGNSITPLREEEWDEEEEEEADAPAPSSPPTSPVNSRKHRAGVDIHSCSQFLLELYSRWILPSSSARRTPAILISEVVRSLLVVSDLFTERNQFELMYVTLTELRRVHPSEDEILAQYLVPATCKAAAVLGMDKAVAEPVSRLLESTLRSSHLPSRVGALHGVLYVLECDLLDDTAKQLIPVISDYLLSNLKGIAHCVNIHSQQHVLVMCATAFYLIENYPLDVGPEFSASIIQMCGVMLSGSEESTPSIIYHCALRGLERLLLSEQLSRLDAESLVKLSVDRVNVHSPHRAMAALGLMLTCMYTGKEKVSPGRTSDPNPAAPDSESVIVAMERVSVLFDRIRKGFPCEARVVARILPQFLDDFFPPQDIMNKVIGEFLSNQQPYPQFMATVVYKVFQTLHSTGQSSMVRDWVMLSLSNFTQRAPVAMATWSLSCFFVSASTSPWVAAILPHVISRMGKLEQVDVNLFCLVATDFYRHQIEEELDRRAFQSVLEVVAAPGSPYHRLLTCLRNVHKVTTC

inhibition [8] | inhibition [10] | inhibition [11] | inhibition [16] | inhibition [22] | EC50 [26] [µM] | Structure (SMILES) | Activity [6] | Activity [7] | inhibition [9] | Activity [12] | Activity [13] | Activity [14] | Activity [15] | Activity [17] | Activity [18] | Activity [19] | Activity [20] | Activity [21] | Activity [27] | Activity [28] | further results
 |  |  |  |  |  | S=C(S)OC1CC2CC1C1CCCC21 (stereo not drawn) |  |  |  |  |  |  |  |  |  |  |  |  |  |  | EC50 [1]: 0.412 µM; inhibition [2]: Active; inhibition [3]: Active; inhibition [4]: Active; inhibition [5]: Active
Active | inactive | inactive | inactive | inactive | 4.9 | Nn1cnc2c(c1=O)C1(CCCC1)Cc1ccccc1-2 | Active | Non-toxic | Active | Active | Active | Active | Non-toxic | inactive | inactive | inactive | inactive | inactive | Active | Active | Activity [23]: Active; Activity [24]: Active; inhibition [25]: Active; Activity [29]: Active; Activity [30]: Active; Activity [31]: Active; Activity [32]: Active; Activity [33]: Active; Activity [34]: Active; Activity [35]: Active; Activity [36]: Active; Activity [37]: Active
Active | inactive | inactive | inactive | inactive | > 50 | C=CCNc1ncnc2ccc(Br)cc12 | Active | Non-toxic | Active | Active | Active | Active | Non-toxic | inactive | inactive | inactive | inactive | inactive | Active | Active | Activity [38]: Active; inhibition [39]: Active; Activity [29]: Active; Activity [30]: Active; Activity [35]: Active; Activity [37]: Active
